Drawing on ChEMBL document CHEMBL1140795, “Antimicrobial activities of the bromophenols from the red alga Odonthalia corymbifera and some synthetic derivatives” (2008), this text covers MIC for 17 compounds.

The term MIC denotes the lowest concentration that inhibits growth of the organism. High values mean a less susceptible organism, low ones a more susceptible organism.

One experiment has as its system Trichophyton rubrum. Nature of the experiment: Antifungal activity against Trichophyton rubrum IFO 9185 after 48 to 72 hrs. The class given is functional. Summed up: (§1)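 Filamentous fungi were grown on potato dextrose agar for 2 weeks at 28 °C. Spores were washed three times in sterile water and resuspended at 10⁵ spores/ml. Compounds were dissolved in DMSO and serially diluted twofold in potato dextrose broth. Wells received broth containing about 10⁴ cells/ml and were incubated 48–72 h at 28 °C. The MIC was recorded.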

In another experiment the test system is Proteus vulgaris. Kind of experiment: Antibacterial activity against Proteus vulgaris ATCC 3851 after 24 hrs. The class given is functional. The conditions noted are these: ATCC 3851, 24 h. Summed up:
(§2)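 Bacteria were grown overnight in LB broth at 37 °C, harvested by centrifugation and washed twice with sterile water. Test compounds were dissolved as DMSO stocks and serially diluted twofold in Standard method broth. Wells received broth containing about 10⁵ cfu/ml of bacteria and were incubated 24 h at 37 °C. The MIC was recorded.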

For the next experiment, the system named is Escherichia coli. Nature of the experiment: Antibacterial activity against Escherichia coli ATCC 25922 after 24 hrs. In kind it is functional. To be noted: ATCC 25922, 24 h. The essentials: as §2
Another experiment deals with Micrococcus luteus. Kind of experiment: Antibacterial activity against Micrococcus luteus IFC 12708 after 24 hrs. The class given is functional. The essentials:
as §2

In a further experiment the test system is Staphylococcus aureus. Kind of experiment: Antibacterial activity against Staphylococcus aureus ATCC 6538p after 24 hrs. In kind it is functional. Summed up:
as §2

Another experiment deals with Aspergillus fumigatus. Kind of experiment: Antifungal activity against Aspergillus fumigatus HIC6094 after 48 to 72 hrs. The class given is functional. Summed up: as §1
Another experiment relates to Candida albicans. Nature of the experiment: Antifungal activity against Candida albicans ATCC 10231 after 48 to 72 hrs. The class given is functional. Summed up:
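C. albicans ATCC 10231 was grown 48 h at 28 °C in YPD broth (1% yeast extract, 2% peptone, 2% dextrose), centrifuged and washed twice with sterile water. Compounds were dissolved in DMSO and serially diluted twofold in potato dextrose broth. Wells received broth containing about 10³ cells/ml and were incubated 48–72 h at 28 °C. The MIC was recorded.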

The next experiment has as its system Trichophyton benhamiae. Nature of the experiment: Antifungal activity against Trichophyton mentagrophytes IFO 40996 after 48 to 72 hrs. In kind it is functional, Arthroderma benhamiae. The essentials: as §1
A further experiment relates to Bacillus subtilis. Nature of the experiment: Antibacterial activity against Bacillus subtilis ATCC 6633 after 24 hrs. The conditions noted are these: ATCC 6633, 24 h. In kind it is functional. Summed up:
as §2

A further experiment has as its system Salmonella typhimurium. Kind of experiment: Antibacterial activity against Salmonella Typhimurium ATCC 14028 after 24 hrs. The conditions noted are these: Salmonella enterica, ATCC 14028, 24 h. In kind it is functional, Salmonella enterica subsp. enterica serovar Typhimurium. Summed up: as §2

The structures appear in SMILES notation. In brackets after ≈: the same amount, converted by molar mass.

Regarding `COCc1cc(O)c(O)c(Br)c1Cc1cc(O)c(O)c(Br)c1Br`, the MIC with Trichophyton rubrum is 25 µg/mL (≈ 48.7 µM); in the experiment on Proteus vulgaris it was 25 µg/mL (≈ 48.7 µM); against Escherichia coli it was more than 100 µg/mL; with Micrococcus luteus it was 25 µg/mL (≈ 48.7 µM); with Staphylococcus aureus, 25 µg/mL (≈ 48.7 µM); in the experiment on Aspergillus fumigatus, 25 µg/mL (≈ 48.7 µM). In addition, the MIC in the experiment with Candida albicans, against Trichophyton benhamiae, against Bacillus subtilis and in the experiment on Salmonella typhimurium was 25 µg/mL (≈ 48.7 µM) in each case.

Take `OCc1cc(O)c(O)cc1Cc1ccc(O)c(O)c1`: the MIC in the experiment with Trichophyton rubrum, in the experiment on Proteus vulgaris, with Escherichia coli, in the experiment on Micrococcus luteus, against Staphylococcus aureus and against Aspergillus fumigatus was more than 100 µg/mL in each case. In addition, the MIC in the experiment on Candida albicans, against Trichophyton benhamiae, against Bacillus subtilis and in the experiment with Salmonella typhimurium was more than 100 µg/mL each time.

Take `Oc1c(Br)cc(Cc2cc(Br)c(O)c(Br)c2O)c(O)c1Br`: the MIC with Trichophyton rubrum, in the experiment on Proteus vulgaris, in the experiment with Escherichia coli, against Micrococcus luteus, against Staphylococcus aureus and with Aspergillus fumigatus was more than 100 µg/mL in each case. Further, the MIC against Candida albicans, against Trichophyton benhamiae, in the experiment with Bacillus subtilis and against Salmonella typhimurium was more than 100 µg/mL each time.

Take `Oc1ccc(Br)cc1Cc1cc(Br)ccc1O`: the MIC against Trichophyton rubrum was more than 100 µg/mL; in the experiment on Proteus vulgaris, 3.12 µg/mL (≈ 8.71 µM); in the experiment on Escherichia coli, more than 100 µg/mL; in the experiment with Micrococcus luteus, 1.56 µg/mL (≈ 4.36 µM); in the experiment on Staphylococcus aureus it was 3.12 µg/mL (≈ 8.71 µM); with Aspergillus fumigatus, more than 100 µg/mL. Also, the MIC with Candida albicans was more than 100 µg/mL; against Trichophyton benhamiae it was more than 100 µg/mL; with Bacillus subtilis it was 3.12 µg/mL (≈ 8.71 µM); against Salmonella typhimurium it was 3.12 µg/mL (≈ 8.71 µM).

On to `Oc1c(Br)cc(Br)cc1Cc1cc(Br)cc(Br)c1O`, for which the minimum inhibitory concentration (MIC) against Trichophyton rubrum was more than 100 µg/mL; against Proteus vulgaris, 1.56 µg/mL (≈ 3.02 µM); in the experiment on Escherichia coli it was more than 100 µg/mL; in the experiment on Micrococcus luteus, 1.56 µg/mL (≈ 3.02 µM); with Staphylococcus aureus, 1.56 µg/mL (≈ 3.02 µM); with Aspergillus fumigatus, more than 100 µg/mL. In addition, the MIC is more than 100 µg/mL against Candida albicans, more than 100 µg/mL in the experiment on Trichophyton benhamiae, 1.56 µg/mL (≈ 3.02 µM) with Bacillus subtilis and 3.12 µg/mL (≈ 6.05 µM) in the experiment with Salmonella typhimurium.

Turning to `Oc1ccc(Cc2ccc(O)c(Br)c2)cc1Br`, the MIC with Trichophyton rubrum was more than 100 µg/mL; against Proteus vulgaris, 25 µg/mL (≈ 69.8 µM); against Escherichia coli, more than 100 µg/mL; in the experiment with Micrococcus luteus, 12.5 µg/mL (≈ 34.9 µM); against Staphylococcus aureus it was 25 µg/mL (≈ 69.8 µM); against Aspergillus fumigatus, more than 100 µg/mL. The MIC was more than 100 µg/mL against Candida albicans, more than 100 µg/mL against Trichophyton benhamiae, 12.5 µg/mL (≈ 34.9 µM) against Bacillus subtilis and 25 µg/mL (≈ 69.8 µM) against Salmonella typhimurium.

As for `Oc1cc(Cc2cc(O)c(O)c(Br)c2Br)c(Br)c(Br)c1O`, the MIC in the experiment on Trichophyton rubrum was 1.56 µg/mL (≈ 2.85 µM); with Proteus vulgaris, 50 µg/mL (≈ 91.3 µM); in the experiment on Escherichia coli, more than 100 µg/mL; in the experiment on Micrococcus luteus, 25 µg/mL (≈ 45.6 µM); with Staphylococcus aureus it was 25 µg/mL (≈ 45.6 µM); in the experiment with Aspergillus fumigatus it was 0.78 µg/mL (≈ 1.42 µM). Moreover, the MIC against Candida albicans worked out at 1.56 µg/mL (≈ 2.85 µM); against Trichophyton benhamiae it was 1.56 µg/mL (≈ 2.85 µM); with Bacillus subtilis it was 25 µg/mL (≈ 45.6 µM); against Salmonella typhimurium it was 50 µg/mL (≈ 91.3 µM).

Turning to `Oc1ccc(Cc2ccc(O)c(O)c2)cc1O`, the MIC in the experiment on Trichophyton rubrum, in the experiment with Proteus vulgaris, against Escherichia coli, in the experiment with Micrococcus luteus, with Staphylococcus aureus and against Aspergillus fumigatus was more than 100 µg/mL throughout. Also, the MIC against Candida albicans, with Trichophyton benhamiae, with Bacillus subtilis and against Salmonella typhimurium was more than 100 µg/mL in each case.

Turning to `OCc1cc(O)c(O)c(Br)c1Cc1cc(O)c(O)c(Br)c1Br`, the MIC in the experiment on Trichophyton rubrum was 50 µg/mL (≈ 100 µM); with Proteus vulgaris, 100 µg/mL (≈ 200 µM); with Escherichia coli, more than 100 µg/mL; against Micrococcus luteus, 50 µg/mL (≈ 100 µM); against Staphylococcus aureus, 50 µg/mL (≈ 100 µM); in the experiment on Aspergillus fumigatus, more than 100 µg/mL. The MIC against Candida albicans is 100 µg/mL (≈ 200 µM); with Trichophyton benhamiae it was 50 µg/mL (≈ 100 µM); in the experiment on Bacillus subtilis, 100 µg/mL (≈ 200 µM); with Salmonella typhimurium it was 100 µg/mL (≈ 200 µM).

Turning to `Oc1c(Br)cc(Cc2cc(Br)c(O)c(Br)c2)cc1Br`, the minimum inhibitory concentration (MIC) against Trichophyton rubrum, in the experiment with Proteus vulgaris, in the experiment on Escherichia coli, against Micrococcus luteus, in the experiment with Staphylococcus aureus and in the experiment on Aspergillus fumigatus was more than 100 µg/mL throughout. Also, the minimal inhibitory concentration (MIC) with Candida albicans, against Trichophyton benhamiae, against Bacillus subtilis and in the experiment with Salmonella typhimurium was more than 100 µg/mL in each case.

Consider `COCc1cc(O)c(O)c(Br)c1Br`, for which the MIC was 12.5 µg/mL (≈ 40.1 µM) against Trichophyton rubrum; more than 100 µg/mL against Proteus vulgaris; more than 100 µg/mL in the experiment on Escherichia coli; more than 100 µg/mL against Micrococcus luteus; more than 100 µg/mL against Staphylococcus aureus; more than 100 µg/mL in the experiment with Aspergillus fumigatus. For the same compound, the MIC in the experiment with Candida albicans was 100 µg/mL (≈ 321 µM); against Trichophyton benhamiae, 12.5 µg/mL (≈ 40.1 µM); against Bacillus subtilis it was more than 100 µg/mL; in the experiment on Salmonella typhimurium, more than 100 µg/mL.

Consider `Oc1ccc(Cc2cc(Br)c(O)c(Br)c2)cc1Br`, for which the MIC was more than 100 µg/mL against Trichophyton rubrum; 6.25 µg/mL (≈ 14.3 µM) against Proteus vulgaris; more than 100 µg/mL against Escherichia coli; 6.25 µg/mL (≈ 14.3 µM) in the experiment with Micrococcus luteus; 12.5 µg/mL (≈ 28.6 µM) in the experiment on Staphylococcus aureus; more than 100 µg/mL against Aspergillus fumigatus. Further, the MIC against Candida albicans is more than 100 µg/mL; in the experiment on Trichophyton benhamiae, more than 100 µg/mL; with Bacillus subtilis it was 6.25 µg/mL (≈ 14.3 µM); against Salmonella typhimurium, 6.25 µg/mL (≈ 14.3 µM).

As for `Oc1ccccc1Cc1cc(Br)ccc1O`, the MIC is more than 100 µg/mL against Trichophyton rubrum; 25 µg/mL (≈ 89.6 µM) in the experiment with Proteus vulgaris; more than 100 µg/mL against Escherichia coli; 25 µg/mL (≈ 89.6 µM) against Micrococcus luteus; 25 µg/mL (≈ 89.6 µM) against Staphylococcus aureus; more than 100 µg/mL against Aspergillus fumigatus. Also, the minimal inhibitory concentration (MIC) in the experiment with Candida albicans was more than 100 µg/mL; against Trichophyton benhamiae, more than 100 µg/mL; with Bacillus subtilis, 25 µg/mL (≈ 89.6 µM); in the experiment on Salmonella typhimurium, 25 µg/mL (≈ 89.6 µM).

Turning to `NCCc1cc(Br)c(O)c(Br)c1`, the MIC is more than 100 µg/mL in the experiment on Trichophyton rubrum; more than 100 µg/mL with Proteus vulgaris; more than 100 µg/mL in the experiment with Escherichia coli; more than 100 µg/mL against Micrococcus luteus; 100 µg/mL (≈ 339 µM) in the experiment with Staphylococcus aureus; more than 100 µg/mL in the experiment on Aspergillus fumigatus. The minimum inhibitory concentration (MIC) in the experiment with Candida albicans is 100 µg/mL (≈ 339 µM); against Trichophyton benhamiae, more than 100 µg/mL; in the experiment on Bacillus subtilis it was more than 100 µg/mL; against Salmonella typhimurium, more than 100 µg/mL.

`C[C@@H]1[C@H](O)[C@@H](C)/C=C/C=C/C=C/C=C/C=C/C=C/C=C/[C@H](O[C@@H]2O[C@H](C)[C@@H](O)[C@H](N)[C@@H]2O)C[C@@H]2O[C@](O)(C[C@@H](O)C[C@@H](O)[C@H](O)CC[C@@H](O)C[C@@H](O)CC(=O)O[C@H]1C)C[C@H](O)[C@H]2C(=O)O` [AMPHOTERICIN B]: the MIC with Trichophyton rubrum came to 3.12 µg/mL (≈ 3.38 µM); with Aspergillus fumigatus, 3.12 µg/mL (≈ 3.38 µM); in the experiment on Candida albicans, 6.25 µg/mL (≈ 6.76 µM); against Trichophyton benhamiae, 3.12 µg/mL (≈ 3.38 µM).

Regarding `CC1(C)S[C@@H]2[C@H](NC(=O)[C@H](N)c3ccccc3)C(=O)N2[C@H]1C(=O)O` [AMPICILLIN], the MIC in the experiment on Proteus vulgaris was 3.12 µg/mL (≈ 8.93 µM); in the experiment on Escherichia coli it was 12.5 µg/mL (≈ 35.8 µM); with Micrococcus luteus it was 1.56 µg/mL (≈ 4.46 µM); in the experiment with Staphylococcus aureus, 1.56 µg/mL (≈ 4.46 µM); in the experiment on Bacillus subtilis, 1.56 µg/mL (≈ 4.46 µM); against Salmonella typhimurium, 3.12 µg/mL (≈ 8.93 µM).

Regarding `OCc1cc(O)c(O)c(Br)c1Br` [LANOSOL], the MIC against Trichophyton rubrum was 50 µg/mL (≈ 168 µM); against Proteus vulgaris, more than 100 µg/mL; in the experiment with Escherichia coli, more than 100 µg/mL; in the experiment with Micrococcus luteus it was more than 100 µg/mL; in the experiment on Staphylococcus aureus, more than 100 µg/mL; against Aspergillus fumigatus, more than 100 µg/mL. In addition, the MIC is more than 100 µg/mL in the experiment with Candida albicans, 50 µg/mL (≈ 168 µM) against Trichophyton benhamiae, more than 100 µg/mL against Bacillus subtilis and more than 100 µg/mL in the experiment with Salmonella typhimurium.
